Test results published in paper PMC8341669 (RSC Chemical Biology, 2021).

Experiment: CD spectrum / MD helical content of the peptide in the free state
Type: physicochemical
Conditions: CD in H2O at 200 μM and MD simulations
Summary of the method: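 Peptide dissolved in HPLC-grade water at 200 μM and CD spectra recorded on a spectropolarimeter. Free peptide in solution MD: steepest-descent minimisation, 1 ns NVT (300 K, V-rescale) and 1 ns NPT (1 bar, Parrinello–Rahman) equilibration with heavy-atom restraints stepped off, then four 200 ns NPT production runs per peptide; PME electrostatics, 10 Å van der Waals cut-off, LINCS constraints.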

α-helical content in the free state: lower α-helical content
Sequence: RIRREEYLKAIQ [Linear]
